Test results published in ChEMBL document CHEMBL4346684, “Synthesis and structure-bactericidal activity relationships of non-ketolides: 9-Oxime clarithromycin 11,12-cyclic carbonate featured with three-to eight-atom-length spacers at 3-OH” (Eur J Med Chem, 2019).
Converted amounts (≈) assume the structure as drawn.

Assays:
Type in all cases: functional
Streptococcus pneumoniae [1] = test: Antimicrobial activity against erythromycin-susceptible Streptococcus pneumoniae ATCC 49619 incubated in CAMHB medium for 20 to 24 hrs by two-fold microbroth dilution method
Streptococcus pneumoniae [2] = test: Antimicrobial activity against mef-encoded erythromycin resistant Streptococcus pneumoniae PU09 incubated in CAMHB medium for 20 to 24 hrs by two-fold microbroth dilution method
Streptococcus pneumoniae [3] = test: Bactericidal activity against erythromycin-susceptible Streptococcus pneumoniae ATCC 49619 assessed as reduction in colony formation incubated in CAMHB medium for 20 to 24 hrs followed by 24 hrs subculturing in the medium without test compound
Streptococcus pneumoniae [4] = test: Ratio of MBC to MIC for erythromycin-susceptible Streptococcus pneumoniae ATCC 49619
Streptococcus pneumoniae [5] = test: Bactericidal activity against mef-encoded erythromycin resistant Streptococcus pneumoniae PU09 assessed as reduction in colony formation incubated in CAMHB medium for 20 to 24 hrs followed by 24 hrs subculturing in the medium without test compound
Streptococcus pneumoniae [6] = test: Ratio of MBC to MIC for mef-encoded erythromycin resistant Streptococcus pneumoniae PU09
Streptococcus pyogenes [7] = test: Antimicrobial activity against inducibly erythromycin resistant Streptococcus pyogenes 01-968 expressing i-ermA incubated in CAMHB medium for 20 to 24 hrs by two-fold microbroth dilution method
Streptococcus pyogenes [8] = test: Bactericidal activity against inducibly erythromycin resistant Streptococcus pyogenes 01-968 expressing i-ermA assessed as reduction in colony formation incubated in CAMHB medium for 20 to 24 hrs followed by 24 hrs subculturing in the medium without test compound
Streptococcus pyogenes [9] = test: Ratio of MBC to MIC for inducibly erythromycin resistant Streptococcus pyogenes 01-968 expressing i-ermA
Staphylococcus aureus [10] = test: Antimicrobial activity against constitutively erythromycin resistant and methicillin resistant Staphylococcus aureus PU20 expressing c-ermC incubated in CAMHB medium for 20 hrs by two-fold microbroth dilution method; conditions: PU20, 20 h
How it was run: (§1)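 Purified fresh Staphylococcus isolate at about 5×10^5 CFU/ml final in CAMHB, 35 °C for 20 h. Each run included ATCC strains and reference antibiotics as QC, plus an antibiotic-free growth control.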

Staphylococcus aureus [11] = test: Bactericidal activity against constitutively erythromycin resistant and methicillin-resistant Staphylococcus aureus PU20 expressing c-ermC assessed as reduction in colony formation incubated in CAMHB medium for 20 hrs followed by 24 hrs subculturing in the medium without test compound
Staphylococcus aureus [12] = test: Ratio of MBC to MIC for constitutively erythromycin resistant and methicillin-resistant Staphylococcus aureus PU20 expressing c-ermC
Staphylococcus aureus [13] = test: Antimicrobial activity against inducibly erythromycin-resistant and methicillin resistant Staphylococcus aureus PU32 expressing i-ermA incubated in CAMHB medium for 20 hrs by two-fold microbroth dilution method; conditions: PU32, 20 h; how it was run: as §1
Staphylococcus aureus [14] = test: Bactericidal activity against inducibly erythromycin-resistant and methicillin resistant Staphylococcus aureus PU32 expressing i-ermA assessed as reduction in colony formation incubated in CAMHB medium for 20 hrs followed by 24 hrs subculturing in the medium without test compound
Moraxella catarrhalis [15] = test: Antimicrobial activity against erythromycin-susceptible Moraxella catarrhalis 13L332 incubated in CAMHB medium for 20 hrs by two-fold microbroth dilution method; conditions: 13L332, 20 h
How it was run: (§2)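 Clinical isolates and ATCC strains, purified by plate activation and used fresh; inoculum about 5×10^5 CFU/ml final. Grown in CAMHB at 35 °C for 20 h.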

Moraxella catarrhalis [16] = test: Bactericidal activity against erythromycin-susceptible Moraxella catarrhalis 13L332 assessed as reduction in colony formation incubated in CAMHB medium for 20 hrs followed by 24 hrs subculturing in the medium without test compound
Moraxella catarrhalis [17] = test: Ratio of MBC to MIC for erythromycin-susceptible Moraxella catarrhalis 13L332
Haemophilus influenzae [18] = test: Antimicrobial activity against azithromycin-susceptible Haemophilus influenzae ATCC 49247 incubated in HTM broth medium for 20 to 24 hrs by two-fold microbroth dilution method
Haemophilus influenzae [19] = test: Bactericidal activity against azithromycin-susceptible Haemophilus influenzae ATCC 49247 assessed as reduction in colony formation incubated in HTM broth medium for 20 to 24 hrs followed by 24 hrs subculturing in the medium without test compound
Haemophilus influenzae [20] = test: Ratio of MBC to MIC for azithromycin-susceptible Haemophilus influenzae ATCC 49247
Streptococcus pneumoniae [21] = test: Antimicrobial activity against constitutively erythromycin resistant Streptococcus pneumoniae PU27 expressing c-erm incubated in CAMHB medium for 20 to 24 hrs by two-fold microbroth dilution method
How it was run: (§3)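 Purified fresh Streptococcus isolate at about 5×10^5 CFU/ml final in CAMHB with 5% horse serum, 35 °C for 20–24 h. […] Each run included ATCC strains and reference antibiotics as QC, plus an antibiotic-free growth control.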

Streptococcus pyogenes [22] = test: Antimicrobial activity against constitutively erythromycin resistant Streptococcus pyogenes A2 expressing c-erm incubated in CAMHB medium for 20 to 24 hrs by two-fold microbroth dilution method; how it was run: as §3
Streptococcus pyogenes [23] = test: Antimicrobial activity against erythromycin-susceptible Streptococcus pyogenes A3 incubated in CAMHB medium for 20 to 24 hrs by two-fold microbroth dilution method
Staphylococcus aureus [24] = test: Antimicrobial activity against erythromycin-susceptible Staphylococcus aureus ATCC 29213 incubated in CAMHB medium for 20 hrs by two-fold microbroth dilution method; conditions: ATCC 29213, 20 h; how it was run: as §2
Staphylococcus aureus [25] = test: Antimicrobial activity against inducibly erythromycin-resistant Staphylococcus aureus PU32 expressing i-ermA incubated in CAMHB medium for 20 hrs by two-fold microbroth dilution method; conditions: PU32, 20 h
How it was run: (§4)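 Purified fresh Staphylococcus isolate at about 5×10^5 CFU/ml final in CAMHB, 35 °C for 20 h. […] Each run included ATCC strains and reference antibiotics as QC, plus an antibiotic-free growth control.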

Staphylococcus aureus [26] = test: Antimicrobial activity against constitutively erythromycin resistant Staphylococcus aureus PU20 expressing c-ermC incubated in CAMHB medium for 20 hrs by two-fold microbroth dilution method; conditions: PU20, 20 h; how it was run: as §4
Staphylococcus aureus [27] = test: Antimicrobial activity against inducibly erythromycin resistant Staphylococcus aureus PU64 expressing i-ermA incubated in CAMHB medium for 20 hrs by two-fold microbroth dilution method; conditions: PU64, 20 h; how it was run: as §4
[28] = system: Staphylococcus epidermidis; test: Antimicrobial activity against Staphylococcus epidermidis E1 incubated in CAMHB medium for 20 hrs by two-fold microbroth dilution method; conditions: E1, 20 h; how it was run: as §2
Staphylococcus aureus [29] = test: Ratio of MBC to MIC for inducibly erythromycin-resistant and methicillin resistant Staphylococcus aureus PU32 expressing i-ermA

SMILES	MIC (Streptococcus pneumoniae [1])	MIC (Streptococcus pneumoniae [2])	MBC (Streptococcus pneumoniae [3])	Ratio (Streptococcus pneumoniae [4])	MBC (Streptococcus pneumoniae [5])	Ratio (Streptococcus pneumoniae [6])	MIC (Streptococcus pyogenes [7])	MBC (Streptococcus pyogenes [8])	Ratio (Streptococcus pyogenes [9])	MIC (Staphylococcus aureus [10])	MBC (Staphylococcus aureus [11])	Ratio (Staphylococcus aureus [12])	MIC (Staphylococcus aureus [13])	MBC (Staphylococcus aureus [14])	MIC (Moraxella catarrhalis [15])	MBC (Moraxella catarrhalis [16])	Ratio (Moraxella catarrhalis [17])	MIC (Haemophilus influenzae [18])	MBC (Haemophilus influenzae [19])	Ratio (Haemophilus influenzae [20])	also measured
CC[C@H]1OC(=O)[C@H](C)[C@@H](OCC#Cc2ccc(OCc3ccccc3)cc2)[C@H](C)[C@@H](O[C@@H]2O[C@H](C)C[C@H](N(C)C)[C@H]2O)[C@](C)(OC)C[C@@H](C)/C(=N\OC)[C@H](C)[C@H]2OC(=O)O[C@@]21C	8 µg/mL (≈ 9.25 µM)	8 µg/mL (≈ 9.25 µM)	32 µg/mL (≈ 37 µM)	4	16 µg/mL (≈ 18.5 µM)	2	4 µg/mL (≈ 4.62 µM)	8 µg/mL (≈ 9.25 µM)	2	32 µg/mL (≈ 37 µM)	256 µg/mL (≈ 296 µM)	8	> 256 µg/mL	> 256 µg/mL	8 µg/mL (≈ 9.25 µM)	8 µg/mL (≈ 9.25 µM)	1	–	–	–	–
CC[C@H]1OC(=O)[C@H](C)[C@@H](OC(=O)CCNCCCCc2cccnc2)[C@H](C)[C@@H](O[C@@H]2O[C@H](C)C[C@H](N(C)C)[C@H]2O)[C@](C)(OC)C[C@@H](C)/C(=N\OC)[C@H](C)[C@H]2OC(=O)O[C@@]21C	1 µg/mL (≈ 1.18 µM)	2 µg/mL (≈ 2.36 µM)	4 µg/mL (≈ 4.71 µM)	4	4 µg/mL (≈ 4.71 µM)	2	64 µg/mL (≈ 75.4 µM)	128 µg/mL (≈ 151 µM)	2	256 µg/mL (≈ 302 µM)	256 µg/mL (≈ 302 µM)	1	128 µg/mL (≈ 151 µM)	> 256 µg/mL	–	–	–	128 µg/mL (≈ 151 µM)	256 µg/mL (≈ 302 µM)	2	–
CC[C@H]1OC(=O)[C@H](C)[C@@H](O[C@H]2C[C@@](C)(OC)[C@@H](O)[C@H](C)O2)[C@H](C)[C@@H](O[C@@H]2O[C@H](C)C[C@H](N(C)C)[C@H]2O)[C@](C)(OC)C[C@@H](C)C(=O)[C@H](C)[C@@H](O)[C@]1(C)O [CLARITHROMYCIN]	0.06 to 0.064 µg/mL (≈ 0.0802 to 0.0856 µM)	4 µg/mL (≈ 5.35 µM)	0.125 to 0.25 µg/mL (≈ 0.167 to 0.334 µM)	2 - 4	8 to 32 µg/mL (≈ 10.7 to 42.8 µM)	2 - 8	1 to 8 µg/mL (≈ 1.34 to 10.7 µM)	8 to 64 µg/mL (≈ 10.7 to 85.6 µM)	>8	> 256 µg/mL	> 256 µg/mL	–	32 µg/mL (≈ 42.8 µM)	> 256 µg/mL	0.031 µg/mL (≈ 0.0414 µM)	0.125 µg/mL (≈ 0.167 µM)	4	4 µg/mL (≈ 5.35 µM)	8 µg/mL (≈ 10.7 µM)	2	MIC (Streptococcus pneumoniae [21]): 4 µg/mL (≈ 5.35 µM); MIC (Streptococcus pyogenes [22]): 128 µg/mL (≈ 171 µM); MIC (Streptococcus pyogenes [23]): ≤ 0.032 µg/mL; MIC (Staphylococcus aureus [24]): 0.25 µg/mL (≈ 0.334 µM); MIC (Staphylococcus aureus [25]): > 256 µg/mL; MIC (Staphylococcus aureus [26]): > 256 µg/mL; MIC (Staphylococcus aureus [27]): > 256 µg/mL; MIC [28]: > 256 µg/mL; Ratio (Staphylococcus aureus [29]): >8
